# Published values gathered from unrelated publications.
# Protocols differ between the studies behind these lines.
# Target: Serine/threonine-protein kinase 38 (STK38, Homo sapiens, UniProt Q15208)
SMILES,observed,technique,concentration,remaining binding [%]
Cc1c(NC(=O)c2cc(C(N)=O)nc3cc(F)ccc23)c(C(F)(F)F)nn1Cc1ccc(C(C)(C)C)cc1,cell-free assay,competition with immobilised ligand,1 µM,93
C[C@H]1CCN(c2nccc(-c3cnn4ncccc34)n2)C1,binding,,1 µM,93
FC(F)(F)Oc1cccc(-c2cnc3ccc(-c4ccncc4)nn23)c1,cell-free assay,competition with immobilised ligand,5 µM,80
CCOCCn1cc(C(=O)Nc2ccc(-n3nc(-c4cccnc4)cc3C(F)(F)F)cn2)ccc1=O,cell-free assay,competition with immobilised ligand,1 µM,91
C=CC(=O)N1CCC(C(=O)NCC(=O)N2CCN(c3nc(-c4cnc(N)nc4C(F)F)nc(N4CCOCC4)n3)CC2)CC1,binding,competition with immobilised ligand,1 µM,88
CN(CCCC(F)(F)F)c1nccc(-c2cnn3ncccc23)n1,binding,,1 µM,100
Cc1c[nH]c2nccc(Oc3c(F)cc(Nc4cc(Cl)nc(N)n4)cc3F)c12,cell-free assay,competition with immobilised ligand,0.1 µM,89
COc1ncc2cc3ccccc3nc2c1C#N,cell-free assay,competition with immobilised ligand,5 µM,94
N[C@H]1CCN(c2nccc(-c3cnn4ncccc34)n2)C1,binding,,1 µM,100
CCS(=O)(=O)c1cc2cc(C[C@@](O)(CC(C)(C)c3ccc(F)cc3C(N)=O)C(F)(F)F)[nH]c2cn1,cell-free assay,competition with immobilised ligand,1 µM,76
O=C(NCCCN1CCOCC1)c1ccc(Nc2ncc(Cl)c(-c3ccc(Cl)s3)n2)cc1,binding,competition with immobilised ligand,1 µM,76
Cc1cnn2ncc(-c3ccnc(N(C)C)n3)c2c1,binding,,1 µM,100
O=C(NCc1ncc(C(F)(F)F)cc1Cl)c1ccc2c(c1)C1(CCS(=O)(=O)CC1)[C@H](C1CC1)N2S(=O)(=O)c1ccc(F)cc1,cell-free assay,competition with immobilised ligand,1 µM,92
C[C@@H](c1ccc(-n2cnc3c(N)ncnc32)cc1)N1CCc2nn(C)c(Cc3ccccc3)c2C1=O,binding,competition with immobilised ligand,0.1 µM,71
O=C(Nc1c[nH]nc1C(=O)NC1CCNCC1)c1cc(F)cc(F)c1,binding,competition with immobilised ligand,1 µM,97
O=C(NCCCN1CCOCC1)c1ccc(Nc2nccc(-c3cc4ccccc4s3)n2)cc1,binding,competition with immobilised ligand,1 µM,66
CN(C)c1nccc(-c2cnn3ncccc23)n1,binding,,1 µM,74
O=C(c1ccc(Nc2ncc(Cl)c(-c3cc4ccccc4s3)n2)cc1)N1CCC(N2CCCC2)CC1,binding,competition with immobilised ligand,1 µM,78
CNC(=O)[C@@H]1CC[C@@H](n2c(-c3ccc4cnccc4c3)nc3ccc(C(=O)NCc4cccc(C(N)=O)c4)cc32)C1,binding,competition with immobilised ligand,1 µM,62
Cc1cc(-n2nc(Cc3cc(F)cc(C(F)(F)F)c3)nc2C)ccc1C(N)=O,cell-free assay,competition with immobilised ligand,1 µM,83
CN(C)c1nccc(-c2cnc3ncccn23)n1,binding,,1 µM,79
